Laboratory results taken from ChEMBL document CHEMBL3865827, “A novel class of ethacrynic acid derivatives as promising drug-like potent generation of anticancer agents with established mechanism of action” (Eur J Med Chem, 2016).
The source made the active and inactive calls. No cut-off for these calls is given here.

Key:
HL-60 [1] = experiment: Induction of apoptosis in human HL60 cells assessed as early apoptotic cells at 10 to 50 uM after 24 hrs by Annexin V/7AAD-dual staining based FACS analysis; format: functional, cell-based
Procedure, shortened: (§1)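 HL60 cells treated 24 h with EA (10 or 50 µM) or derivatives (5 µM); controls vehicle only. Annexin V/7-AAD staining, flow cytometry; cells classed as dead, necrotic/late apoptotic, intact or early apoptotic, as percentages.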

HL-60 [2] = experiment: Selectivity index, ratio of IC50 for Cyprinus carpio EPC to IC50 for human HL60 cells
[3] = Cell cycle arrest in human HL60 cells assessed as accumulation at G2/M phase at 2.5 uM after 48 hrs by propidium iodide-staining based FACS analysis (reference value: 2.2 %); format: functional; details: HL-60
Procedure, shortened: (§2)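 HL60 cells, 25,000 per well, exposed 24 and 48 h to 2.5 µM compounds; controls DMSO (1% final). Propidium iodide staining, flow cytometry; fractions in sub-G1, G0/G1, S and G2/M quantified.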

[4] = Cell cycle arrest in human HL60 cells assessed as accumulation at G2/M phase at 2.5 uM after 24 hrs by propidium iodide-staining based FACS analysis (reference value: 5.1 %); format: functional; details: HL-60; procedure, shortened: as §2
[5] = Antiproliferative activity against human KB cells after 24 to 72 hrs by MTS assay; format: functional, cell-based
Procedure, shortened: (§3)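 Cells plated, then dosed 24 h later with compounds in DMSO (1% final; controls DMSO alone), exposed 24 or 72 h. Proliferation inhibition measured as previously reported (MTS/NADH reagent). IC50 from duplicate experiments over 0.5 nM–100 µM. KB grown in D-MEM with 10% fetal calf serum, penicillin, streptomycin, fungizone, 5% CO2; other lines in complete RPMI. EPC are quiescent Cyprinus carpio endothelial progenitor cells.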

[6] = Cell cycle arrest in human HL60 cells assessed as accumulation at sub G1 phase at 2.5 uM after 24 hrs by propidium iodide-staining based FACS analysis (reference value: 2.6 %); format: functional; details: HL-60; procedure, shortened: as §2
[7] = Antiproliferative activity against human PC3 cells after 24 to 72 hrs by MTS assay; format: functional, cell-based; details: PC-3
[8] = Antiproliferative activity against human HL60 cells after 24 to 72 hrs by MTS assay; format: functional, cell-based; details: HL-60; procedure, shortened: as §3
[9] = Cell cycle arrest in human HL60 cells assessed as accumulation at S phase at 2.5 uM after 48 hrs by propidium iodide-staining based FACS analysis (reference value: 52.6 %); format: functional; details: HL-60; procedure, shortened: as §2
KB [10] = experiment: Selectivity index, ratio of IC50 for Cyprinus carpio EPC to IC50 for human KB cells
[11] = Cell cycle arrest in human HL60 cells assessed as accumulation at S phase at 2.5 uM after 24 hrs by propidium iodide-staining based FACS analysis (reference value: 48.9 %); format: functional; details: HL-60; procedure, shortened: as §2
[12] = Antiproliferative activity against human SKOV3 cells after 24 to 72 hrs by MTS assay; format: functional, cell-based; details: SK-OV-3
HL-60 [13] = experiment: Antiproliferative activity against human HL60 cells at 50 uM after 24 hrs by viacount-reagent based FACS analysis
HL-60 [14] = experiment: Induction of apoptosis in human HL60 cells assessed as necrotic/late apoptotic cells at 50 uM after 24 hrs by Annexin V/7AAD-dual staining based FACS analysis (reference value: 0.6 %); format: functional; procedure, shortened: as §1
HL-60 [15] = experiment: Induction of apoptosis in human HL60 cells assessed as early apoptotic cells at 10 uM after 24 hrs by Annexin V/7AAD-dual staining based FACS analysis (reference value: 7.7 %); format: functional; procedure, shortened: as §1
[16] = Antiproliferative activity against human HCT116 cells after 24 to 72 hrs by MTS assay; format: functional, cell-based; details: HCT-116
HL-60 [17] = experiment: Induction of apoptosis in human HL60 cells assessed as intact cells at 10 to 50 uM after 24 hrs by Annexin V/7AAD-dual staining based FACS analysis; format: functional, cell-based; procedure, shortened: as §1
MRC5 = experiment: Induction of necrosis in human MRC5 SV2 cells assessed as increase in LDH release at 50 uM after 24 to 48 hrs by fluorescence assay; format: functional, cell-based
HL-60 [18] = experiment: Induction of apoptosis in human HL60 cells assessed as necrotic/late apoptotic cells at 10 to 50 uM after 24 hrs by Annexin V/7AAD-dual staining based FACS analysis
HL-60 [19] = experiment: Induction of apoptosis in human HL60 cells assessed as intact cells at 50 uM after 24 hrs by Annexin V/7AAD-dual staining based FACS analysis (reference value: 91.6 %); format: functional; procedure, shortened: as §1
[20] = Cytotoxicity against human HL60 cells assessed as reduction in cell viability after 24 hrs by MTS assay; format: functional, cell-based; details: HL-60, 24 h
[21] = Cell cycle arrest in human HL60 cells assessed as accumulation at G0/G1 phase at 2.5 uM after 24 hrs by propidium iodide-staining based FACS analysis (reference value: 43.5 %); format: functional; details: HL-60; procedure, shortened: as §2
[22] = Cell cycle arrest in human HL60 cells assessed as accumulation at G0/G1 phase at 2.5 uM after 48 hrs by propidium iodide-staining based FACS analysis (reference value: 43.8 %); format: functional; details: HL-60; procedure, shortened: as §2
[23] = Antiproliferative activity against human OVCAR8 cells after 24 to 72 hrs by MTS assay; format: functional, cell-based; details: OVCAR-8
KB [24] = experiment: Induction of necrosis in human KB cells assessed as increase in LDH release at 50 uM after 24 to 48 hrs by fluorescence assay; format: functional, cell-based
[25] = Antiproliferative activity against Cyprinus carpio EPC after 24 to 72 hrs by MTS assay
HL-60 [26] = experiment: Induction of apoptosis in human HL60 cells assessed as early apoptotic cells at 50 uM after 24 hrs by Annexin V/7AAD-dual staining based FACS analysis (reference value: 7.7 %); format: functional; procedure, shortened: as §1
HL-60 [27] = experiment: Induction of apoptosis in human HL60 cells assessed as necrotic/late apoptotic cells at 10 uM after 24 hrs by Annexin V/7AAD-dual staining based FACS analysis (reference value: 0.6 %); format: functional; procedure, shortened: as §1
HCT-116 = experiment: Induction of necrosis in human HCT116 cells assessed as increase in LDH release 50 uM after 24 to 48 hrs by fluorescence assay; format: functional, cell-based
[28] = Cell cycle arrest in human HL60 cells assessed as accumulation at sub G1 phase at 2.5 uM after 48 hrs by propidium iodide-staining based FACS analysis (reference value: 1.4 %); format: functional; details: HL-60; procedure, shortened: as §2
HL-60 [29] = experiment: Induction of apoptosis in human HL60 cells assessed as dead cells at 10 uM after 24 hrs by Annexin V/7AAD-dual staining based FACS analysis (reference value: 0.1 %); format: functional
HL-60 [30] = experiment: Induction of apoptosis in human HL60 cells assessed as intact cells at 10 uM after 24 hrs by Annexin V/7AAD-dual staining based FACS analysis (reference value: 91.6 %); format: functional; procedure, shortened: as §1
HL-60 [31] = experiment: Induction of apoptosis in human HL60 cells assessed as dead cells at 50 uM after 24 hrs by Annexin V/7AAD-dual staining based FACS analysis (reference value: 0.1 %); format: functional
[32] = Antiproliferative activity against human MCF7 cells after 24 to 72 hrs by MTS assay; format: functional, cell-based
HL-60 [33] = experiment: Induction of apoptosis in human HL60 cells assessed as dead cells at 10 to 50 uM after 24 hrs by Annexin V/7AAD-dual staining based FACS analysis

Compound: C=C(CC)C(=O)c1ccc(OCC(=O)O)c(Cl)c1Cl [ETHACRYNIC ACID]
- Activity (HL-60 [1]): Active
- Ratio IC50 (HL-60 [2]): >2
- Activity [3]: 1.3%
- Activity [4]: 8.3%
- IC50 [5]: 11 µM
- Activity [6]: 2.7%
- IC50 [7]: 75 µM
- IC50 [8]: 46 µM
- Activity [9]: 54.1%
- Ratio IC50 (KB [10]): >9
- Activity [11]: 43.6%
- IC50 [12]: > 100 µM
- Activity (HL-60 [13]): Active
- Activity (HL-60 [14]): 0.8%
- Activity (HL-60 [15]): 11.2%
- IC50 [16]: 75 µM
- Activity (HL-60 [17]): Active
- Activity (MRC5): Active
- Activity (HL-60 [18]): Active
- Activity (HL-60 [19]): 57.9%
- IC50 [20]: 38 µM
- Activity [21]: 45.4%
- Activity [22]: 41.5%
- IC50 [23]: 72 µM
- Activity (KB [24]): Active
- IC50 [25]: > 100 µM
- Activity (HL-60 [26]): 41.3%
- Activity (HL-60 [27]): 0.9%
- Activity (HCT-116): Active
- Activity [28]: 3.1%
- Activity (HL-60 [29]): 0.1%
- Activity (HL-60 [30]): 87.8%
- Activity (HL-60 [31]): 0%
- IC50 [32]: 41 µM
- Activity (HL-60 [33]): Active
